According to ChEMBL document CHEMBL1124060, “2-Ethynylbenzenealkanamines. A new class of calcium entry blockers” (1988):

Tests used:
Assay type in all cases: functional
Cavia porcellus [1] = species on record: Cavia porcellus; assay: Concentration needed to achieve a 75% increase in coronary blood flow in 'Langendorff', guinea pig heart (in vitro negative inotropic activity)
Summary of the method: (§1)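 Isolated Langendorff-perfused guinea pig hearts infused with a range of drug concentrations; force (g), rate (beats/min) and coronary flow (mL/min) recorded. A linear regression of percent-control flow gives C175, the micromolar concentration raising flow to 175% of control, reported only if within the tested range. Raw data analysed by paired t tests.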

Rattus norvegicus [2] = assay: Ability to lower blood pressure in the spontaneously hypertensive rat (SHR) at 1 mg/kg (p.o.); settings: route oral
Summary of the method: (§2)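 Spontaneously hypertensive rats dosed orally at the stated dose; read-out is the maximum fall in blood pressure (mmHg), with significance shown as P.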

Cavia porcellus [3] = species on record: Cavia porcellus; assay: Concentration needed to elicit a 75% increase beyond control in coronary flow in ''Langendorff'', guinea pig heart (in vitro); summary of the method: as §1
Cavia porcellus [4] = species on record: Cavia porcellus; assay: Concentration needed to achieve a 75% increase in coronary blood flow in 'Langendorff', guinea pig heart (in vitro Negative inotropic potency); summary of the method: as §1
Oryctolagus cuniculus [5] = species on record: Oryctolagus cuniculus; assay: In vitro inhibition of development of isometric tension, in response to norepinephrine (NE, 10 uM) in rabbit aorta expressed as percent change from control
Summary of the method: (§3)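 Test compounds at 10 μM; tension and calcium influx each expressed as % change from control, measured against KCl ([…]) or NE (10 μM) stimulus.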

Oryctolagus cuniculus [6] = species on record: Oryctolagus cuniculus; assay: In vitro inhibition of development of isometric tension, in response to KCl (60 uM) in rabbit aorta expressed as percent change from control; summary of the method: as §3
Oryctolagus cuniculus [7] = species on record: Oryctolagus cuniculus; assay: Inhibition of [Ca2+] influx in response to a stimulus of KCL (60 uM) expressed as percent change from control; summary of the method: as §3
Rattus norvegicus [8] = assay: Ability to lower blood pressure in the spontaneously hypertensive rat (SHR) at 10 mg/kg (p.o.); settings: route oral; summary of the method: as §2
Oryctolagus cuniculus [9] = species on record: Oryctolagus cuniculus; assay: Inhibition of [Ca2+] influx in response to a stimulus of norepinephrine (NE, 10 uM) expressed as percent change from control; summary of the method: as §3
Rattus norvegicus [10] = assay: Ability to lower blood pressure in the spontaneously hypertensive rat (SHR) at 100 mg/kg (p.o.); settings: route oral
Summary of the method: (§4)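 Spontaneously hypertensive rats were given a single oral dose of the compound. The read-out was the maximum fall in blood pressure, in mmHg, after that dose. A P value for significance was reported with each value.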

Rattus norvegicus [11] = assay: Ability to lower blood pressure in the spontaneously hypertensive rat (SHR) at 29 mg/kg (p.o.); settings: route oral; summary of the method: as §4

| SMILES | Contractile force, % of control (Cavia porcellus [1]) [%] | Max fall in blood pressure (Rattus norvegicus [2]) [mmHg] | C175 (Cavia porcellus [3]) [µM] | P (Ei) (Cavia porcellus [4]) | Change (Oryctolagus cuniculus [5]) [%] | Change (Oryctolagus cuniculus [6]) [%] | Change (Oryctolagus cuniculus [7]) [%] | Max fall in blood pressure (Rattus norvegicus [8]) [mmHg] | Change (Oryctolagus cuniculus [9]) [%] | Max fall in blood pressure (Rattus norvegicus [10]) [mmHg] | Max fall in blood pressure (Rattus norvegicus [11]) [mmHg] |
| --- | --- | --- | --- | --- | --- | --- | --- | --- | --- | --- | --- |
| COc1ccc(C#Cc2ccccc2)c(CC(C)N(C)CCc2ccc(OC)c(OC)c2)c1 (stereo not drawn) | 70 | 53 | 0.025 | <0.05 |  |  |  |  |  |  |  |
| COc1cc(CCNC(C)Cc2cc(OC)ccc2C#Cc2ccccc2)cc(OC)c1 (stereo not drawn) | 120 |  | 0.00075 | 0.026 | -13 | -15 | -42 | 36 | -23 |  |  |
| COc1ccc(C#Cc2ccccc2)c(CC(C)N(C)CCc2ccc(Cl)c(Cl)c2)c1 (stereo not drawn) | 90 | 67 | 0.004 | >0.5 |  |  |  |  |  |  |  |
| COc1ccc(C#Cc2ccccc2)c(CCCN(C)CCc2ccc(OC)c(OC)c2)c1 | 85 |  | 3 | <0.05 |  |  |  |  |  | 62 |  |
| CCCCC#Cc1ccc(OC)cc1CCCN(C)CCc1ccc(OC)c(OC)c1 | 100 |  | 0.2 | >0.5 |  |  |  |  |  | 35 |  |
| COc1ccc(C#Cc2ccc([S+](C)[O-])cc2)c(CC(C)N(C)CCc2ccc(OC)c(OC)c2)c1 (stereo not drawn) | 10 |  | 3 | <0.001 |  |  |  |  |  |  | 29 |
